Sampled rows, rich in hits. Any-hit rate of the full collection: about 3%.
Apaf-1 inh – inhibitors of human Apaf-1 apoptosome, primary screen, biochemical, DEVD-Rh110 fluorescence, uHTS. reconstituted apoptosome caspase-3 activity. inhibition, % at 20 µM. actives 0.71% (n = 330,000); active = inhibition of at least 40% at 20 µM;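 also: plate controls were DMSO wells for no effect and DEVD-CHO caspase inhibitor wells for full effect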
Target sequence (O14727 whole entry, looked up): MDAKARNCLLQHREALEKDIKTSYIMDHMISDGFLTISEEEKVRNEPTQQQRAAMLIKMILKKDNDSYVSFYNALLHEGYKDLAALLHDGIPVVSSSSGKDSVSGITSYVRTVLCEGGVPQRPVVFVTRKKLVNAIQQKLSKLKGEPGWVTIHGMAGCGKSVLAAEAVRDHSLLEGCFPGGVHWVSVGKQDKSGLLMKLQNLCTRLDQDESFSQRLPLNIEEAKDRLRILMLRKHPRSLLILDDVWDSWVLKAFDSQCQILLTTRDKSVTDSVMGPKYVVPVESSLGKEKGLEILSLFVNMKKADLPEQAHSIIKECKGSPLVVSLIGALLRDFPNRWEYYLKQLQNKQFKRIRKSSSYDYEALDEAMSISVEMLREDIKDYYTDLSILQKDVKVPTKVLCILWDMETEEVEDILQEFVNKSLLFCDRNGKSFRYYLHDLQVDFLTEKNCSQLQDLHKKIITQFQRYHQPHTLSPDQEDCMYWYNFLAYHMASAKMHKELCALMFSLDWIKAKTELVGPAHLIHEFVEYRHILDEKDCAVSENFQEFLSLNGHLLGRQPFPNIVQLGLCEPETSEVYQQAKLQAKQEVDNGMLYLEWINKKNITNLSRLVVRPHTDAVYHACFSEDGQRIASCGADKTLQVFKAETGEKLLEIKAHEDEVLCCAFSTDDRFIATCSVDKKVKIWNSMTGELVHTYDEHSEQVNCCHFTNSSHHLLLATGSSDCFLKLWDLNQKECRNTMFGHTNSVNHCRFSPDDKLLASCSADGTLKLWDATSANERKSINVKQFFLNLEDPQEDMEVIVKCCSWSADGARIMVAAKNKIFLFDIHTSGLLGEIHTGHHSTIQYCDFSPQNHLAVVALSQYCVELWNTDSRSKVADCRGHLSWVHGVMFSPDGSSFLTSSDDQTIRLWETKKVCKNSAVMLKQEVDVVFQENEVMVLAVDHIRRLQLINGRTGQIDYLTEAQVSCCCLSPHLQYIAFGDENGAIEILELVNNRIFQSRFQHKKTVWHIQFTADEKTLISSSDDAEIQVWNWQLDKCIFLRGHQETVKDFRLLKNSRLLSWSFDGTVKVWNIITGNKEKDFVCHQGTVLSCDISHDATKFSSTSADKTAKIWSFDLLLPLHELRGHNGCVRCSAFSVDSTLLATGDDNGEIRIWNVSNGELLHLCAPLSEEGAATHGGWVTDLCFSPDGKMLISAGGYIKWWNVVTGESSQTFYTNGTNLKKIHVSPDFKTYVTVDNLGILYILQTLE
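Material: reconstituted apoptosome with Apaf-1, cytochrome c, caspase-9, procaspase-3, dATP; medium: pH 7.5 Hepes buffer with CHAPS, BSA, DTT; also added: cytochrome c and DEVD-Rh110 substrate; timing: 30 min plus 50 min, RT; signal: Rh110 fluorescence intensity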
Granule exo inh – LAMP-1 surface exposure blockers, TALL-104 cells – cell-based, flow cytometry, MLPCN library, primary screen; TALL-104 LAMP-1 surface exposure; cells stimulated with thapsigargin and PMA; inhibition, % at 10 µM; actives 0.66% (n = 360,000); AID 651702, 2012;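 active = inhibition above about 55%, limit read from the data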
MPTP inh – mitochondrial permeability transition pore inhibitors, primary screen, biochemical, isolated mouse mitochondria, absorbance. Ca2+ swelling absorbance, 30 min. inhibition, % at 10 µM. actives 1.4% (n = 360,000);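 active = inhibition of 50% or more, scaled per plate between neutral and stimulator controls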;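 also: 0% = DMSO wells given calcium and 100% = 1 mM EGTA wells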
iPSC survival up – enhancers of single-cell hiPSC survival, primary screen, ATPlite luminescence | 100% = ROCK inhibitor wells, 0% = DMSO | survival enhancement, % at 20 µM | actives 0.044% (n = 360,000) | AID 602274, 2012; in the data active = survival enhancement above about 18%;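 also: cells exposed to compounds for 16 hours before the ATP read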
beta cell repl – inducers of MIN6 beta-cell proliferation, primary screen, ATP luminescence, uHTS; actives 0.29% (n = 330,000); MIN6 cells proliferation, ATPlite luminescence, 48 h; cells starved in 0.2% serum; 100% = growth in 10% serum; proliferation, % at 10 µM;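 active = compounds whose signal lies at least 3.5 SD above the mean of all wells on their plate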;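 also: 0% = DMSO-treated cells in low-serum medium and 100% = 10% serum control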
UBC13 polyUb – UBC13 polyubiquitin chain formation inhibitors, primary screen, biochemical, TR-FRET, uHTS; Ubiquitin-conjugating enzyme E2 N (Homo sapiens), P61088; inhibition, % at 20 µM; actives 0.47% (n = 330,000); AID 485273, 2010; in the data active = inhibition above about 45%, passing the limit was not always enough
MPTP counter – fluorescence retest of MPTP screen hits in isolated mitochondria, single concentration; inhibition, % at 10 µM; actives 78% (n = 5,000); membrane potential, Rhodamine 123 fluorescence; shares compounds with MPTP inh; in the data active = inhibition above about 22%;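 also: 0% = DMSO vehicle and 100% = positive control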
MPTP swell DR – mitochondrial permeability transition pore inhibitors, dose response, biochemical, absorbance, uHTS hits | actives 58% (n = 780) | AID 651561, 2012 | IC50, µM | shares compounds with MPTP inh | isolated mitochondria swelling; in the data active = IC50 below about 20 µM
MPTP cs DR – fluorescent counter-screen in isolated mitochondria, dose response, counter-screen for MPTP inhibitor project, biochemical, fluorescence, uHTS hits | shares compounds with MPTP inh | isolated mitochondria counterscreen, fluorescence read-out | IC50, µM | actives 49% (n = 780); in the data active = IC50 below about 80 µM
An asterisk follows results filed as active; i = inactive; u = inconclusive; x = no result shown.

SMILES	Apaf-1 inh	Granule exo inh	MPTP inh	iPSC survival up	beta cell repl	UBC13 polyUb	MPTP counter	others
CC1=C([N+](=O)[O-])C(c2ccccc2)C2=C(N1)c1ccccc1C2=O (stereo not drawn)	2	9	88*	0	-4	-102	65*
N#CCCn1c(SCC(=O)NCc2ccco2)nc2ccccc21	-10	-3	74*	-2	3	2	-2	MPTP swell DR=i;MPTP cs DR=>80
C#CCOCCOCCOCCNc1nc(N2CCN(C(=O)[C@H](CCC(=O)O)n3cc(C(N)CC(C)C)nn3)CC2)nc(N2CCN(C(=O)[C@H](Cc3ccc(O)cc3)n3cc(C(N)CC(C)C)nn3)CC2)n1 (stereo partly drawn)	-3	-4	-1	-2	-6	2	x
CCSc1nsc(NC(=O)Nc2ccccc2F)n1	-6	16	66*	0	0	11	87*
COC(=O)C1C2CCCCC1C(=O)O2 (stereo not drawn)	x	-4	-2	7	x	x	x
Cc1ccc(/C=C2\SC(=S)N(/N=C/c3cc([N+](=O)[O-])ccc3O)C2=O)o1	-14	0	72*	-1	-1	-29	4
CCN(CC)CC(=O)Nc1ccc2c(c1)N(C(=O)CN(CC)CC)c1ccccc1CC2	11	-2	0	-3	-2	3	x
Cc1cc(C(=O)COc2ccccc2C(N)=O)c(C)n1C	10	-4	2	0	-2	3	x
O=C(c1ccc(CSc2nc3ccncc3[nH]2)cc1)N1CCN(c2cccc(Cl)c2)CC1	27	10	90*	-1	-7	6	103*
CN(Cc1ccccc1)CC(O)COc1ccc(CNCc2ccc(Cl)s2)cc1 (stereo not drawn)	15	2	91*	-1	-5	14	-6	MPTP swell DR=8*;MPTP cs DR=36*
Cc1ccc(NC(=O)C(=O)NCc2ccc(/C=C(/C#N)C(=O)NCc3cccnc3)o2)cc1C	1	1	60*	1	-4	9	76*
CS(=O)(=O)c1ccc(-c2sc3cc4c(cc3c2C(=O)NN2CCOCC2)OCO4)cc1	22	-6	-3	-2	-4	31	x
C=CCOc1cccn2c(N(C)C(=O)c3ccncc3)c(CC)nc12	x	9	0	1	x	x	x
Cc1ccccc1NC(=S)Nc1ccccc1	-8	-9	0	-1	-1	6	x
O=C1c2ccc(Oc3ccc([N+](=O)[O-])cc3)cc2C(=O)N1c1ccncc1	-13	-1	87*	1	-1	-6	79*
Cc1nc2ccccn2c1-c1csc(Nc2cccc(O)c2)n1	x	12	18	-1	x	x	x
CC1=C(C)CC(C(=O)Nc2nccs2)C(C(=O)O)C1 (stereo not drawn)	-19	5	0	0	-3	-5	x
O=C(Nc1cccc(C(F)(F)F)c1)c1cccnc1NCCc1ccccc1	19	6	80*	0	-3	18	70*
CCN(CC(=O)N1CCOCC1)S(=O)(=O)c1ccccc1	-2	-6	1	0	2	4	x
COC(=O)C1C2OC(C(Br)C2Br)C1C(=O)OC (stereo not drawn)	x	14	0	-2	x	x	x
Cc1csc2ncnc(N3CCN(C(=O)Nc4ccc(OC(F)(F)F)cc4)CC3)c12	13	16	90*	0	-3	6	89*
Oc1ccc(C[C@@H]2CNCCN2CCc2cccc3ccccc23)cc1	8	8	84*	-4	-8	29	-14	MPTP swell DR=14*;MPTP cs DR=>80
CN(Cc1nccs1)C(=O)C1CCC(=O)N(CCCc2ccccc2)C1 (stereo not drawn)	0	1	-1	1	-6	-2	x
Nc1ccn(CCCNC2CCN(Cc3ccccc3)CC2)c(=O)n1	x	0	0	1	x	x	x
Cc1ccc(C(=O)O/N=C2\CCSc3ccc(C)cc32)cc1	8	1	1	-2	-1	-1	x
SMILES	Apaf-1 inh	Granule exo inh	MPTP inh	iPSC survival up	beta cell repl	UBC13 polyUb	MPTP counter	others
c1ccc(COc2ccc(CNCc3cccs3)cc2)cc1	1	8	96*	-2	-6	-4	-1	MPTP swell DR=6.4*;MPTP cs DR=31*
O=C(CSC(=S)N1CCCC1)c1cc(Br)cc(Br)c1O	16	x	x	x	-5	-7	x
O=C(O)c1cccc(NS(=O)(=O)c2ccc3nnn(O)c3c2)c1	3	-1	0	5	-2	-7	x
Cc1ccc(S(=O)(=O)Nc2ccc(C(=O)NCCCn3ccnc3)cc2)cc1[N+](=O)[O-]	2	8	0	0	-2	-10	x
O=[N+]([O-])c1ccc(N/N=C\c2ccccc2OCc2ccccc2)cc1	16	-7	97*	3	-1	-104	76*
CCc1ccc(/C=C\C(=O)N2CCc3ccccc3C2)cc1	6	-2	61*	4	-4	u	36*
O=C(c1ccc2c(=O)n(C3CCCC3)c(=S)[nH]c2c1)N1CCCCCC1	7	0	89*	0	-6	19	79*
Cc1cc(C)cc(N(CCC#N)C(=O)CSc2ncnc3sccc23)c1	-1	-4	0	1	-1	4	x
Cc1[nH]c(C(=O)N/N=C/c2ccc(C(=O)O)cc2)c(C)c1C(=O)N/N=C/c1ccc(C(=O)O)cc1	-2	-2	2	-1	-2	-21	x
CCN(CC)CCCN1C=C2C(=O)C(C)(OC(=O)CCC(=O)OC)C(=O)C=C2C=C1C1CC1 (stereo not drawn)	39	0	-1	-3	8	-25	x
Cc1ccc(S(=O)(=O)N2CCCC(C(=O)NC3=NCCS3)C2)cc1 (stereo not drawn)	10	-3	70*	2	-1	0	8	MPTP swell DR=>100;MPTP cs DR=>80
CC1CCCN(C(=O)C(=O)c2cn(CC(=O)N3CCCCCC3)c3ccccc23)C1 (stereo not drawn)	9	36	-1	0	-4	-7	x
COc1cc(C(=O)N2CCN(C(=O)c3cc(-c4ccc(Br)cc4)n[nH]3)CC2)cc(OC)c1OC	3	1	0	0	-2	-8	x
COc1cccc(C(C)(O)c2nc(-c3ccc(N(C)C)cc3)cs2)c1 (stereo not drawn)	x	1	99*	-2	x	x	91*
CC(c1ccccc1)N1C(=O)/C(=C/c2ccncc2)SC1=S (stereo not drawn)	9	-1	70*	-1	-3	3	29*

Bioassay records as filed in PubChem.
